For experiment [1], the target named is Mitogen-activated protein kinase 14 (Homo sapiens) (UniProt Q16539). Kind of experiment: Inhibition of human recombinant p38alpha at 15 nM related to control ULK1.
Experiment [2] has as its target Mitogen-activated protein kinase kinase kinase kinase 4 (Homo sapiens) (UniProt O95819). Description: Inhibition of human recombinant HGK at 15 nM in presence of ATP by radiometric assay relative to control.
The target in experiment [3] is Serine/threonine-protein kinase 38-like (Homo sapiens) (UniProt Q9Y2H1). Description: Inhibition of human recombinant NDR2 at 15 nM related to control ULK1.
Sequence of Serine/threonine-protein kinase 38-like (Homo sapiens) (Q9Y2H1 2-464 limits assumed): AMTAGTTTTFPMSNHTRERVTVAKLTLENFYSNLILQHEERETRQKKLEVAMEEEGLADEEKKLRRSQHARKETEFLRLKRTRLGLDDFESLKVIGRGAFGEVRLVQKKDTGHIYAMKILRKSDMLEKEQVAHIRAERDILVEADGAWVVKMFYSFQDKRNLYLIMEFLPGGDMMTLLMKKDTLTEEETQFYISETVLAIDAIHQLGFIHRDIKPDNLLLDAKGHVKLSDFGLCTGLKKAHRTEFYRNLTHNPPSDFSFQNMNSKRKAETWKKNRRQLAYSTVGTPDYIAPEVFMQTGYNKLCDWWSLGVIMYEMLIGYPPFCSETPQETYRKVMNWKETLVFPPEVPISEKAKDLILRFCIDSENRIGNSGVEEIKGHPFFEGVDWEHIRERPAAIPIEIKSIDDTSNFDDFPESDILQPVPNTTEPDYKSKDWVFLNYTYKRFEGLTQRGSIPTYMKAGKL
The target in experiment [4] is Tyrosine-protein kinase BTK (Homo sapiens) (UniProt Q06187). Kind of experiment: Inhibition of human recombinant BTK at 15 nM in presence of ATP by radiometric assay relative to control.
Sequence of Tyrosine-protein kinase BTK (Homo sapiens) (Q06187 whole entry): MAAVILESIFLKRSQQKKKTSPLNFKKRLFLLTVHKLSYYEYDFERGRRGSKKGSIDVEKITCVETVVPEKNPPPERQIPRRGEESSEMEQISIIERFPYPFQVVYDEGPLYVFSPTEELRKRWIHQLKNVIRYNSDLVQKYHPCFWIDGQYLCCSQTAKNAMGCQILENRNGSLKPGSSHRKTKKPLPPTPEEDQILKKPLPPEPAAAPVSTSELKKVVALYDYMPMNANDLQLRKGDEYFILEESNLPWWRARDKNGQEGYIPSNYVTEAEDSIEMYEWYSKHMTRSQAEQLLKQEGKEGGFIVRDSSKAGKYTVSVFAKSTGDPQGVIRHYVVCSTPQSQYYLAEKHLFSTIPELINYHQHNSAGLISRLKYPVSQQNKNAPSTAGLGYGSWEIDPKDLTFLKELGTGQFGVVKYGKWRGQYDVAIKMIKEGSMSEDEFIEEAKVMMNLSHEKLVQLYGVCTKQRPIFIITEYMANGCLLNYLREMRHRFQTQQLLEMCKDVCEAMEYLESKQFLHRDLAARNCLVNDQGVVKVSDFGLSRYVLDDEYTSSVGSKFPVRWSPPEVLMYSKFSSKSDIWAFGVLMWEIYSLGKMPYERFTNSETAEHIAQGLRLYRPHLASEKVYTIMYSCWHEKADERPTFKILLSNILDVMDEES
Experiment [5] addresses Bone morphogenetic protein receptor type-1B (Homo sapiens) (UniProt O00238). Description: Inhibition of human recombinant BMPR1B at 15 nM in presence of ATP by radiometric assay relative to control. In a few lines:
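Part of a radiometric in vitro activity panel of 327 recombinant human kinases. Each kinase was tested in duplicate at one inhibitor concentration. Activity remaining was expressed as a percentage of the vehicle control, and percent inhibition was taken as 100 minus that value.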

Experiment [6] deals with Casein kinase I isoform gamma-2 (Homo sapiens) (UniProt P78368). Kind of experiment: Inhibition of human recombinant CK1g2 at 15 nM in presence of ATP by radiometric assay relative to control.
Experiment [7] deals with Protein kinase C eta type (Homo sapiens) (UniProt P24723). Description: Inhibition of human recombinant PKCH at 40 nM related to control ULK1.
The target in experiment [8] is Epithelial discoidin domain-containing receptor 1 (Homo sapiens) (UniProt Q08345). Description: Inhibition of human recombinant DDR1 at 40 nM related to control ULK1.
Sequence of Epithelial discoidin domain-containing receptor 1 (Homo sapiens) (Q08345 whole entry, the tested form may be a part): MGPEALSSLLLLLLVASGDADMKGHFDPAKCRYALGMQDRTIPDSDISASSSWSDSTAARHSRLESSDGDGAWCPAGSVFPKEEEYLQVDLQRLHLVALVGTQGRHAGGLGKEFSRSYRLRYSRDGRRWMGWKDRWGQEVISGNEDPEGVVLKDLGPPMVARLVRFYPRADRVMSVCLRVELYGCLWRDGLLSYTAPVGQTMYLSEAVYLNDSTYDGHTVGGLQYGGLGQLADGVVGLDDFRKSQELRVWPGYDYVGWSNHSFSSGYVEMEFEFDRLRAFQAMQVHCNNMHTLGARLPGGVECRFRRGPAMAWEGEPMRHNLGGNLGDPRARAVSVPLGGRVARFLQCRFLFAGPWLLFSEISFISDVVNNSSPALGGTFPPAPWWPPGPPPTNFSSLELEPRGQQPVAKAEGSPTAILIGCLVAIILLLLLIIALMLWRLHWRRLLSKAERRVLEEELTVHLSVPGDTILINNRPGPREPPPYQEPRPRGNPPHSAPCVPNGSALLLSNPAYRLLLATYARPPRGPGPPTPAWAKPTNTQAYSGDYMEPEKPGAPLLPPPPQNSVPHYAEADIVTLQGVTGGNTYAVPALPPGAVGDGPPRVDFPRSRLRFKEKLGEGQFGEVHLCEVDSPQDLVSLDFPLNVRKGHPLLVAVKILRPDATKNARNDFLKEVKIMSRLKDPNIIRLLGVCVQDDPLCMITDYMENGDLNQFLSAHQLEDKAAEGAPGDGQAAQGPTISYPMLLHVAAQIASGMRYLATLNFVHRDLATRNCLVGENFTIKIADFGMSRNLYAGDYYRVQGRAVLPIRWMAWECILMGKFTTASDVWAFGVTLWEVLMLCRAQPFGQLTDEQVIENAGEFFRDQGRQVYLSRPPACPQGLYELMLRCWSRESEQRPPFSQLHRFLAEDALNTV
Experiment [9] concerns the target Dual specificity protein kinase CLK3 (Homo sapiens) (UniProt P49761). Kind of experiment: Inhibition of human recombinant CLK3 at 40 nM related to control ULK1.
The target in experiment [10] is T1, Ephrin type-A receptor 1 (Homo sapiens) (UniProt P21709).
T1 sequence (whole entry): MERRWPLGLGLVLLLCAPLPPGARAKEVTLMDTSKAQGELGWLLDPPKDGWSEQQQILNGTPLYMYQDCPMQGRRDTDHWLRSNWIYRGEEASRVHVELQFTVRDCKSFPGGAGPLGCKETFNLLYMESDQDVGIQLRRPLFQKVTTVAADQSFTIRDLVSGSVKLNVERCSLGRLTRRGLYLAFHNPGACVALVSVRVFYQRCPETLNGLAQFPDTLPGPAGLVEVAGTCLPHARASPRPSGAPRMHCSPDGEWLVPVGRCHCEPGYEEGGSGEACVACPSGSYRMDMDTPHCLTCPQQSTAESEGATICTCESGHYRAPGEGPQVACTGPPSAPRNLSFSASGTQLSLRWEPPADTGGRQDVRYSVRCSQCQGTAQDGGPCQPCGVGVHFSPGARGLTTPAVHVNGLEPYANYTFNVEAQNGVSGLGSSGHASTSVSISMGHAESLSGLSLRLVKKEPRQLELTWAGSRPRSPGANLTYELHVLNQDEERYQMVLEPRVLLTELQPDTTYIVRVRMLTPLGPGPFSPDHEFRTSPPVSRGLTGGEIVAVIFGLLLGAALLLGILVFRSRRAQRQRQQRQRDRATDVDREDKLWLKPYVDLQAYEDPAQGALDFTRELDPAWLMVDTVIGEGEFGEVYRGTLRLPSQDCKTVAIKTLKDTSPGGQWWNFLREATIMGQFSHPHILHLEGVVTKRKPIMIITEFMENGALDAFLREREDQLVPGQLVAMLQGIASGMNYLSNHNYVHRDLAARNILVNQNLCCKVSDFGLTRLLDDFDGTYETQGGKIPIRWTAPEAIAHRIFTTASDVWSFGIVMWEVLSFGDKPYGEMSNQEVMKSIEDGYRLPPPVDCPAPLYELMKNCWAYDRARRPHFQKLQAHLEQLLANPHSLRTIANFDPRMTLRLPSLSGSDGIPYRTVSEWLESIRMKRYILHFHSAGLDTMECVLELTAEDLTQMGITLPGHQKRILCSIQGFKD
Kind of experiment: Inhibition of human recombinant EphA1 at 40 nM related to control ULK1.

Experiment [11] addresses T2, Ephrin type-B receptor 1 (Homo sapiens) (UniProt P54762).
T2 sequence (whole entry): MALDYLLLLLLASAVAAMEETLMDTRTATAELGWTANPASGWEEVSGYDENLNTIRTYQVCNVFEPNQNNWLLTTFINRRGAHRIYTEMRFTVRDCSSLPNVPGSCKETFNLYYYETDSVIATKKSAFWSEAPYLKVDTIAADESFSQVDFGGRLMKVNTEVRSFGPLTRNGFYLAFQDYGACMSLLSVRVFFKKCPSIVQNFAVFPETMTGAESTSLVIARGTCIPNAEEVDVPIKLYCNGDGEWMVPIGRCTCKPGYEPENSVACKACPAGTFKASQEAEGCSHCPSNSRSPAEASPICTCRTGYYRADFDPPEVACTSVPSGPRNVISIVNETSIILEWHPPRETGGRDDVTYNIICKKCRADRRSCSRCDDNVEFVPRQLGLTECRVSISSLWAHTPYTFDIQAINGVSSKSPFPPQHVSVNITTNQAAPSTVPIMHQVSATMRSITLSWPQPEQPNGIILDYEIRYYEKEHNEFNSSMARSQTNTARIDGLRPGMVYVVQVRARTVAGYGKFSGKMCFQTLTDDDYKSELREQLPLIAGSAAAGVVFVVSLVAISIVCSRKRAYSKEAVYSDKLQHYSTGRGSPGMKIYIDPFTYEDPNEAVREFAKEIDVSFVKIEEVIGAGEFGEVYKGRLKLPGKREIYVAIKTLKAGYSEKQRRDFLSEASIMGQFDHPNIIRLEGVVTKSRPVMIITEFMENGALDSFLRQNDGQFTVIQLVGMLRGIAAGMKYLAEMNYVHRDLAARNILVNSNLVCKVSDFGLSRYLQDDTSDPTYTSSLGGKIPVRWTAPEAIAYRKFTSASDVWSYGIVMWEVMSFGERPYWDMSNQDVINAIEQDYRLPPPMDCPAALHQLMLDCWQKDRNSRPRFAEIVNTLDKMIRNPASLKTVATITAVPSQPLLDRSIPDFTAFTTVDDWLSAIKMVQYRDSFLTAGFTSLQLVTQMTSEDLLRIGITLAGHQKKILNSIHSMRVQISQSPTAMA
Description: Inhibition of human recombinant EphB1 at 500 nM in presence of ATP by radiometric assay relative to control.

The target in experiment [12] is Protein-tyrosine kinase 2-beta (Homo sapiens) (UniProt Q14289). Description: Inhibition of human recombinant PYK2 at 500 nM related to control ULK1.
Sequence of Protein-tyrosine kinase 2-beta (Homo sapiens) (Q14289 whole entry, looked up): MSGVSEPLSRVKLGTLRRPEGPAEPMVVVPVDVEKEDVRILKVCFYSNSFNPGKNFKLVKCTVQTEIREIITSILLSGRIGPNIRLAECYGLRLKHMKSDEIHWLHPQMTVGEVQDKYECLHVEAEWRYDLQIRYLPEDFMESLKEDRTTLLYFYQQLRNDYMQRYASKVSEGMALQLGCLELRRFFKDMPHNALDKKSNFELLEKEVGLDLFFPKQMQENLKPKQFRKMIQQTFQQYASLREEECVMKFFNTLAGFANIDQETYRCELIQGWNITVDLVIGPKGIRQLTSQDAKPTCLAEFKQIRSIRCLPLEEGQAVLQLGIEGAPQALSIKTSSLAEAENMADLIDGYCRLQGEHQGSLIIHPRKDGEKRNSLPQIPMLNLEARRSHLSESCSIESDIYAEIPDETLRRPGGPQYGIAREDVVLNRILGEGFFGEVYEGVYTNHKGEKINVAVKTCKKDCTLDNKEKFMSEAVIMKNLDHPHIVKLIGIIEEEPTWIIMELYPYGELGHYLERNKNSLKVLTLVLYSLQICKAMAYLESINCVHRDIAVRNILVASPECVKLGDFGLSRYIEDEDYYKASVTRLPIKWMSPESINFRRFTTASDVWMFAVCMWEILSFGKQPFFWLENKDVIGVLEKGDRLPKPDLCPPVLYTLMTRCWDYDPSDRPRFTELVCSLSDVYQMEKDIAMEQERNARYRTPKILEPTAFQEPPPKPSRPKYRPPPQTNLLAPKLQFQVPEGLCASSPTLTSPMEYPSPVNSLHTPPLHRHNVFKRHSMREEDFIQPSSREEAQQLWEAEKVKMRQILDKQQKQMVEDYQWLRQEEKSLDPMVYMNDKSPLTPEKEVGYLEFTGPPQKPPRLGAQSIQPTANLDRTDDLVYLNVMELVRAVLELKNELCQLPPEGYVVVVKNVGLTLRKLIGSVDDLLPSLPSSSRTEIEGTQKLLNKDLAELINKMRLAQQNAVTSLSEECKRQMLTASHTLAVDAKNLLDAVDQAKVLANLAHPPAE
Experiment [13] has as its target Serine/threonine-protein kinase/endoribonuclease IRE1 (Homo sapiens) (UniProt O75460). Kind of experiment: Inhibition of human recombinant IRE1 at 500 nM in presence of ATP by radiometric assay relative to control.

For orientation: inhibition means the percentage by which the read-out fell short of the control.

Sequence of Mitogen-activated protein kinase kinase kinase kinase 4 (Homo sapiens) (O95819 2-1239 limits assumed): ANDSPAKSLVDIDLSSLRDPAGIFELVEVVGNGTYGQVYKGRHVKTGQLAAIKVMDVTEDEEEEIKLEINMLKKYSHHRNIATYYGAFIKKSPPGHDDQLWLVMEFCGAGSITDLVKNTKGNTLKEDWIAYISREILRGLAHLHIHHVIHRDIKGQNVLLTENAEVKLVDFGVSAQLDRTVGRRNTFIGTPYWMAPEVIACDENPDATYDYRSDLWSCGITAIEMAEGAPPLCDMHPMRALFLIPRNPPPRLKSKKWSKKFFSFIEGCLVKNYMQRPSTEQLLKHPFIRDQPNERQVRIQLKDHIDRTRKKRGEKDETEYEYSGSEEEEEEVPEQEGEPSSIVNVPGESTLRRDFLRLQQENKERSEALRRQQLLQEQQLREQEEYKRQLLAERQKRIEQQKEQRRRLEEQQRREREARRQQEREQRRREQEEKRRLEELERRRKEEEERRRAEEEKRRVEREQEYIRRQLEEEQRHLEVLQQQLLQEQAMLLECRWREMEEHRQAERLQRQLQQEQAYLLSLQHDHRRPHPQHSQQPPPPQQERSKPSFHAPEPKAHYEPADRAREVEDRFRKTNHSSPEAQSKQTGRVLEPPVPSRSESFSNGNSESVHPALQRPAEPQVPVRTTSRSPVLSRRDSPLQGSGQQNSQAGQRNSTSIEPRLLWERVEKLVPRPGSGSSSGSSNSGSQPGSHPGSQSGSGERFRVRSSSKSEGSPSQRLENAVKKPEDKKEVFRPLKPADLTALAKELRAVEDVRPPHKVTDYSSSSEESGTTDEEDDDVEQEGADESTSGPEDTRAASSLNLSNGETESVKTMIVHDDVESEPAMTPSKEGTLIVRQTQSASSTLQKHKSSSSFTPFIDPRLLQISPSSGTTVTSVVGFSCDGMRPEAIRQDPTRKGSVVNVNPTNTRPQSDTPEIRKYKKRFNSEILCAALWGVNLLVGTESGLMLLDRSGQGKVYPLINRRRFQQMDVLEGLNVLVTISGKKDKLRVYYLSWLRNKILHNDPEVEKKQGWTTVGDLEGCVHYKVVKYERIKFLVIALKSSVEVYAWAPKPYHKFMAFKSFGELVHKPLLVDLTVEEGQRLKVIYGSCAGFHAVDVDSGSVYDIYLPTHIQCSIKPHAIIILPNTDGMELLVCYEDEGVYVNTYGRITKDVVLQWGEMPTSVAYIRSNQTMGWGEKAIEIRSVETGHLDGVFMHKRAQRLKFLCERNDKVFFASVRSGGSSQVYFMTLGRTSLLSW
Sequence of Bone morphogenetic protein receptor type-1B (Homo sapiens) (O00238 whole entry): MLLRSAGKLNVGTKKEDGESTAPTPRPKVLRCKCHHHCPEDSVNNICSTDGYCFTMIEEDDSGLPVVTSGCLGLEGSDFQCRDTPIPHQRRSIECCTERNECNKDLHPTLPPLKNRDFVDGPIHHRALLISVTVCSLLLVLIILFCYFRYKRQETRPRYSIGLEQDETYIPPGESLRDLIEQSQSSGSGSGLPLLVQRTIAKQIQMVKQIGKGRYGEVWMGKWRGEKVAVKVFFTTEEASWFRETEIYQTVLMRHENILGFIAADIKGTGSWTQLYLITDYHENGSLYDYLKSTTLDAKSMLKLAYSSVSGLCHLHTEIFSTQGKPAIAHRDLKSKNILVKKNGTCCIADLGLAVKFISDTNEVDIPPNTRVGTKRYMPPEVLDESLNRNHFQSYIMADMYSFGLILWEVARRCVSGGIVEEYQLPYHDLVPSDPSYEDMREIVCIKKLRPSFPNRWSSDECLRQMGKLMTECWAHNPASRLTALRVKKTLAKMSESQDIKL

For `CC(C)[C@H](NC(=O)c1cc(-c2cnn3cc(-c4ccc(OCCN5CCCCC5)cc4)cnc23)cs1)C(F)(F)F`, the fold change (FC) in experiment [1] turned out to be 0.06; in experiment [3] it was 0.02. Further, the inhibition in experiment [2] was found to be 0%; in experiment [4], 0%; in [5], 24%; in [6], 0%.
For `O=C(N[C@@H](C1CC1)C(F)(F)F)c1cc(-c2cnn3cc(-c4ccc(F)cc4)cnc23)cs1`, the fold change (FC) worked out at 0 in experiment [7], 0.25 in experiment [8], 0 in experiment [9] and 0 in [10].
Consider `CNC(=O)c1ccccc1Oc1nc(Nc2cc(OC)c(OC)c(OC)c2)ncc1Br`, for which the inhibition in experiment [11] stood at 10%; in experiment [13], 0%. Also, the fold change (FC) in [12] worked out at 0.72.

Values taken from ChEMBL document CHEMBL5653631, “A Potent and Selective ULK1 Inhibitor Suppresses Autophagy and Sensitizes Cancer Cells to Nutrient Stress” (iScience, 2018).
